Measurements: ChEMBL document CHEMBL1250451, “Mechanistic insights into a Ca2+-dependent family of alpha-mannosidases in a human gut symbiont” (Nat Chem Biol, 2010)

What was measured:
Type in all cases: protein assay
[1] = substrate: OC[C@H]1O[C@H](O[C@H]2[C@@H](O)[C@H](O)[C@@H](CO)O[C@@H]2O)[C@@H](O)[C@@H](O)[C@@H]1O; assay: Activity of Bacteroides thetaiotaomicron GH92 alpha-mannosidase GH92 alpha-mannosidase 4092 assessed as mannose release after 16 hrs by HPLC
Summary of the method: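 Yeast mannan or ovalbumin (mostly high-mannose N-glycans) at 1 mg ml−1 was incubated with recombinant IMAC-purified enzyme from E. coli. The methods give enzyme at 2 μM and the table footnote gives 1 μM. Buffer was 100 mM sodium HEPES pH 7.0 with 1 mg ml−1 BSA and 2 mM CaCl2. Aliquots were taken at 1 and 16 h and boiled 10 min. Mannose was measured by HPLC and scored by signal: >500 nC +++, 200–500 ++, <200 +.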

[2] = substrate: O=[N+]([O-])c1ccc(O[C@H]2O[C@H](CO)[C@@H](O)[C@H](O)[C@@H]2O)cc1; assay: (§1) Ratio of Kcat to Km for Bacteroides thetaiotaomicron GH92 alpha-mannosidase GH92 alpha-mannosidase 4092 assessed as mannose release after 16 hrs by HPLC
[3] = substrate: OC[C@H]1O[C@H](O[C@H]2[C@@H](O)[C@H](O)[C@@H](CO)O[C@@H]2O)[C@@H](O)[C@@H](O)[C@@H]1O; assay: as §1
[4] = substrate: O=[N+]([O-])c1ccc(O[C@H]2O[C@H](CO)[C@@H](O)[C@H](O)[C@@H]2O)cc1; assay: (§2) Activity of Bacteroides thetaiotaomicron GH92 alpha-mannosidase 2199 E537A mutant assessed as as mannose release after 16 hrs by HPLC relative to wild type enzyme
[5] = substrate: OC[C@H]1O[C@H](O[C@H]2[C@@H](O)[C@H](O)[C@@H](CO)O[C@@H]2O)[C@@H](O)[C@@H](O)[C@@H]1O; assay: as §2
[6] = substrate: O=[N+]([O-])c1ccc(O[C@H]2O[C@H](CO)[C@@H](O)[C@H](O)[C@@H]2O)cc1; assay: (§3) Ratio of Kcat to Km for Bacteroides thetaiotaomicron GH92 alpha-mannosidase 2199 E537A mutant assessed as as mannose release after 16 hrs by HPLC relative to wild type enzyme
[7] = substrate: OC[C@H]1O[C@H](O[C@H]2[C@@H](O)[C@H](O)[C@@H](CO)O[C@@H]2O)[C@@H](O)[C@@H](O)[C@@H]1O; assay: as §3
[8] = substrate: O=[N+]([O-])c1ccc(O[C@H]2O[C@H](CO)[C@@H](O)[C@H](O)[C@@H]2O)cc1; assay: (§4) Activity of Bacteroides thetaiotaomicron GH92 alpha-mannosidase 2199 E537Q mutant assessed as as mannose release after 16 hrs by HPLC relative to wild type enzyme
[9] = substrate: OC[C@H]1O[C@H](O[C@H]2[C@@H](O)[C@H](O)[C@@H](CO)O[C@@H]2O)[C@@H](O)[C@@H](O)[C@@H]1O; assay: as §4
[10] = substrate: O=[N+]([O-])c1ccc(O[C@H]2O[C@H](CO)[C@@H](O)[C@H](O)[C@@H]2O)cc1; assay: (§5) Ratio of Kcat to Km for Bacteroides thetaiotaomicron GH92 alpha-mannosidase 2199 E537Q mutant assessed as as mannose release after 16 hrs by HPLC relative to wild type enzyme
[11] = substrate: OC[C@H]1O[C@H](O[C@H]2[C@@H](O)[C@H](O)[C@@H](CO)O[C@@H]2O)[C@@H](O)[C@@H](O)[C@@H]1O; assay: as §5

B1: Alpha-1,2-mannosidase (BT_4092) (Bacteroides thetaiotaomicron), Q8A0C9 (protein)
chain: MKKLVYLIIFFLYSTVMNAQLKDLVQYVNTLQGTDSNFGLSYGNTYPTTGMPYGMHMWSAQTGKNGDGFKYMYAVDKIRAFSQSHQCSPWVSDYAVYSFMPMVGELVVNQDARATKFSHDNEIAKPHYYKVTFDNGITTEMAPTTRGVHLRFSYPTTGDAYLVLDGYTDMSEIKIDPAKRQISGWVNNQRFVNDSKSFRNYFVVQFDKPFEDYGVWENQKDEVFPQKLDGAGKGYGAFIKFKKGSKVQAKAASSYISAEQALITLNKELGKDKNLEVTKARGQKTWNEVLNRIVVEGCTDEQMKTFYSCLFRANLFSRKFYERKENGEPYYYSPYNGKIYDGYMYTDNGFWDTFRSQFPLTNILHPTMQGRYMNALLAAQEQCGWLPSWSSPGETGGMLGNHSISLLADAWAKGIRDFDPEKALKAYAHEAMNKGPWGGANGRGFWKEYFQLGYVPYPESMGSSAQTMEYAYDDFCGYQLAKMVGNKHYQEVFARQMYNYKNVFDKSIGFMRGKGVDGKWQEPFDPLEWGGPFCEGNAWHYTWSVFHDVQGLIDLFGSDEKFTTKIDSVFTIPNIIKPGTYGGVIHEMKEMELANMGQYAHGNQPIQHMPYLYCYAGQPWKTQYWVRQIVERLYNSTEKGYPGDEDQGGMSSWYILSSLGIYAVCPGTDEYVIGSPLFKKATITMENGNKFVIEAPENSKENLYIQSATLNGRLLDKNYIHYDDIAEGGVLKFEMGSQPNKERCTSKYAAPFSLSKE
- Km [1]: 2000 µM
- kcat [1]: 1.83 s⁻¹
- kcat/Km [2]: 1.12 M⁻¹ s⁻¹
- kcat/Km [3]: 900 M⁻¹ s⁻¹

B2: Alpha-1,2-mannosidase (BT_2199) (Bacteroides thetaiotaomicron), Q8A5N9 E537A (protein)
chain: MVTRLFFLSICFPFLLTSCQQSKKTVEFVDYVNPLMGTESTFAFSHGNTYPAVAVPWGMNFWSPQTGENGSGWMYTYTDSLMRGFRQTHQPSPWINDYGTFSIMPLAGELKMSHKERLVPFSHQQEKATPYNYSVTFNNGLQTSLSATSRGAVFEVSFPEKEDQYVVVDAYNGGSSITIEPEKRLVKGATRYNNGGVPDNFANYFMMEFSHPVIEYGTYNGDTLLHHQTDVAADYTCAYLKFDVPAGEKLTIRTASSFISPEQAAINFNREVADADVQLISGKAREQWNNYLGRVEAEGGTDEQLRTFYSCLYRTLLFPREFYEFDSQGNPVYYSPYDGNVHDGYMYTDNGFWDTFRAVHPLFTLLYPEVSERVTQSIINAYNESGFMPEWASPGHRGCMIGNNSVSLLVDAWMKGIQTVDAEKALEAMIHQTQARHAEIASVGRDGFEYYDKLGYVPYPEVPEATAKTLEYAYADWCIARFAESLGKQDIADQYYQKAPNYRNLYYPEHGFMWTKDAKGNWRDRFDATEWGGPFTAGSSWHWTWSVFHDPEGLSELMGGHEPMIARLDSMFVAPNTYNYGTYGFVIHEIAEMVALNMGQYAHGNQPVQHAIYLYDYIGQPWKTQYHLRNVMDKLYNSGSKGYCGDEDNGQTSAWYVFSAMGFYPVCPGMPEYAIGSPLFKKVTLHLPEGKNFVVSAADNAADRPYIRKALLNGQEFTRNYLTHDELKQGGELNLSMDSVPNQQRGTQPADFPYSYSK
- Km [4]: Not Active
- kcat [4]: Not Active
- Km [5]: 874 µM
- kcat [5]: 0.00045 s⁻¹
- kcat/Km [6]: 0.383 M⁻¹ s⁻¹
- kcat/Km [7]: 0.517 M⁻¹ s⁻¹

B3: Alpha-1,2-mannosidase (BT_2199) (Bacteroides thetaiotaomicron), Q8A5N9 E537Q (protein)
chain: MVTRLFFLSICFPFLLTSCQQSKKTVEFVDYVNPLMGTESTFAFSHGNTYPAVAVPWGMNFWSPQTGENGSGWMYTYTDSLMRGFRQTHQPSPWINDYGTFSIMPLAGELKMSHKERLVPFSHQQEKATPYNYSVTFNNGLQTSLSATSRGAVFEVSFPEKEDQYVVVDAYNGGSSITIEPEKRLVKGATRYNNGGVPDNFANYFMMEFSHPVIEYGTYNGDTLLHHQTDVAADYTCAYLKFDVPAGEKLTIRTASSFISPEQAAINFNREVADADVQLISGKAREQWNNYLGRVEAEGGTDEQLRTFYSCLYRTLLFPREFYEFDSQGNPVYYSPYDGNVHDGYMYTDNGFWDTFRAVHPLFTLLYPEVSERVTQSIINAYNESGFMPEWASPGHRGCMIGNNSVSLLVDAWMKGIQTVDAEKALEAMIHQTQARHAEIASVGRDGFEYYDKLGYVPYPEVPEATAKTLEYAYADWCIARFAESLGKQDIADQYYQKAPNYRNLYYPEHGFMWTKDAKGNWRDRFDATEWGGPFTQGSSWHWTWSVFHDPEGLSELMGGHEPMIARLDSMFVAPNTYNYGTYGFVIHEIAEMVALNMGQYAHGNQPVQHAIYLYDYIGQPWKTQYHLRNVMDKLYNSGSKGYCGDEDNGQTSAWYVFSAMGFYPVCPGMPEYAIGSPLFKKVTLHLPEGKNFVVSAADNAADRPYIRKALLNGQEFTRNYLTHDELKQGGELNLSMDSVPNQQRGTQPADFPYSYSK
- Km [8]: 3100 µM
- kcat [8]: 0.06 s⁻¹
- Km [9]: 571 µM
- kcat [9]: 0.000433 s⁻¹
- kcat/Km [10]: 19.5 M⁻¹ s⁻¹
- kcat/Km [11]: 0.767 M⁻¹ s⁻¹
